# An excerpt weighted towards active compounds, which were near 2.1% of everything screened.
# beta cell repl – MIN6 beta-cell proliferation induction | MIN6 cells proliferation, ATPlite luminescence, 48 h; cells starved in 0.2% serum; 100% = growth in 10% serum | proliferation, % at 10 µM | 330,000 tested, 0.29% active;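 active = compounds whose signal lies at least 3.5 SD above the mean of all wells on their plate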
# TLR4-MyD88 BLA – TLR4-MyD88 interaction inhibition in cells; O00206+Q99836; inhibition, % at 8.4 µM; HeLa CL3-4 TLR4/MyD88 BLA complementation, FRET ratio; 200,000 tested, 0.18% active; in the data active = inhibition above about 25%
# MC4R barr agon – human MC4R agonism via beta-arrestin; 360,000 tested, 0.98% active; P32245; activation, % at 8.9 µM; U2OS MC4R beta-arrestin complementation, luminescence; percent of melanotan II response, DMSO zero;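 active = activation above a per-plate cutoff, the mean activation of sample wells on that plate plus 3 SD, cut at about 8% in these data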
# TLR9-MyD88 inh – blocks human TLR9 binding to MyD88; CHO BLA complementation TLR9-MyD88, CCF4 FRET ratio; inhibition, % at 4.98 µM; 340,000 tested, 0.21% active; AID 504734;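 active = inhibition above the mean over all tested compounds plus 3 SD, cut at about 21% in these data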
# MC4R antag cAMP – antagonists of human melanocortin 4 receptor (MC4R) | P32245 | MC4R-expressing cells, MTII-stimulated cAMP, LANCE TR-FRET | inhibition, % at 6.5 µM | 360,000 tested, 0.48% active | AID 540295;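 active = inhibition above its plate's cutoff, the mean of tested wells on that plate plus 3 SD, cut at about 29% in these data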
#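 system = U2OS cells with stable human MC4R expression | also added = Melanotan II challenge after compound preincubation | dosing = one concentration, 6.5 µM nominal | incubation = compound 30 min, challenge 1 h, detection 1 h | measured by = TR-FRET with Eu-cAMP and labeled anti-cAMP, 671 nm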
# NOD2 RIPK2 PPI – inhibitors of human NOD2-RIPK2 interaction | O43353 | CHO BLA complementation NOD2-RIPK2, CCF4 ratio | inhibition, % at 4.98 µM | 360,000 tested, 0.38% active; in the data active = inhibition above about 21%
# Target sequence (O43353 whole entry, looked up): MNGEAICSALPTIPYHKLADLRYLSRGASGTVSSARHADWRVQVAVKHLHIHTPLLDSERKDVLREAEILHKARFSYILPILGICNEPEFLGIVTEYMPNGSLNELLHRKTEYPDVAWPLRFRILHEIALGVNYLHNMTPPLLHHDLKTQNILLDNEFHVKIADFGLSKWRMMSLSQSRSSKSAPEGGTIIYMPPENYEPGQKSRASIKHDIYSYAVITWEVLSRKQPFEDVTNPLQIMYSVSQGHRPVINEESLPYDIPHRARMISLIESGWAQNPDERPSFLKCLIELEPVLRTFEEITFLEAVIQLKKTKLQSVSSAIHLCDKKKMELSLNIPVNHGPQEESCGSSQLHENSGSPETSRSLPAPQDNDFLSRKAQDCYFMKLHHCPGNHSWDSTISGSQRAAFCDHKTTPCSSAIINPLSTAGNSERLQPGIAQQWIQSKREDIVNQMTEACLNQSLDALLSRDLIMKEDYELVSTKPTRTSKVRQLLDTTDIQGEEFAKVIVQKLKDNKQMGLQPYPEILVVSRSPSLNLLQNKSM
# Hits are given with their value; 0 = inactive; - = no result given; ! = repeats disagree.
SMILES,beta cell repl,TLR4-MyD88 BLA,MC4R barr agon,TLR9-MyD88 inh,MC4R antag cAMP,NOD2 RIPK2 PPI
CCOc1ccc(CCNC(=O)COC(=O)c2cc(=O)[nH]c3ccccc23)cc1OCC,0,-,0,0,0,0
CN(C)CCCN(C(=O)c1ccc(S(=O)(=O)N(C)C2CCCCC2)cc1)c1nc2ccc(F)cc2s1,0,-,0,0,0,0
COc1ccc(N2C(=O)C(Cl)=C(Nc3ccc(OC)cc3OC)C2=O)cc1,0,0,12.7,0,0,0
COC(=O)c1[nH]c2ccccc2c1NC(=O)/C=C/c1ccc2c(c1)OCO2,0,0,8.4,0,0,0
COc1ccc(OC)c(CN2CCN(c3ccc(S(=O)(=O)N4CCCC4)cn3)CC2)c1,0,-,0,0,0,0
CC(CC(=O)Nc1ccc2c(c1)c(=O)n(C)n2Cc1ccc(F)cc1)C(F)(F)F (centres undefined),-,-,0,-,0,0
CCCCCCCN(C(=O)CCl)c1cccc(C)c1,0,0,9.0,0,0,0
CC1(C)Oc2cc3oc(=O)ccc3c3c2C2C1CCC(C)(O3)C2O (centres undefined),-,-,0,-,0,0
Cc1cc(C)cc(C(=O)NC(CC(N)=O)c2ccc(NCC3CC3)c([N+](=O)[O-])c2)c1 (centres undefined),0,-,0,0,0,0
CCc1ccc(NC(=O)C(C)OC(=O)Cn2[nH]c(=O)c3ccccc3c2=O)cc1 (centres undefined),-,-,0,0,0,0
O=C(COC(=O)CCSc1ccccc1)NCc1ccc(F)cc1,0,0,0,0,0,0
N=C(N)SCc1cn(-c2ccccc2)nc1-c1ccc(Br)cc1,-,0,16.6,0,0,0
O=C1C2C3C=CC(C4CC34)C2C(=O)N1CCCCN1CCN(c2ccc(F)cc2)CC1 (centres undefined),0,-,0,0,0,0
CCCc1cc(=O)oc2cc(C)cc(OCC(=O)NCCCN3CCOCC3)c12,0,-,0,0,0,0
Cc1ccccc1S(=O)(=O)NCc1ccc(N2CCN(C)CC2)cc1,0,-,0,-,0,0
CCn1nc(C(=O)Nc2cc(Cl)ccc2-n2cncn2)c2ccccc2c1=O,0,-,0,0,0,0
Cc1ccc(N(NC(=O)C(O)(c2ccccc2)c2ccccc2)C(=O)CCl)cc1,0,0,10.4,0,0,0
CC(=O)Nc1ccc(S(=O)(=O)Nc2nc3ccccc3nc2Nc2cccc(O)c2)cc1,0,-,0,0,0,0
C=CCn1c(SCC(=O)NCCO)nc2sc(C)c(C)c2c1=O,13,0,0,0,0,0
CCc1cc2ccc(C)cc2nc1SCC(=O)c1ccc(NC(C)=O)cc1,0,0,0,0,0,0
O=C(O)CSc1cc(C(F)(F)F)nc(-c2ccccn2)n1,0,0,0,0,0,0
COc1cc(OC)cc(C(=O)Nc2cc(NC(=O)c3ccco3)ccc2OC)c1,0,0,0,0,0,0
Cc1ccccc1/C=N/NC(=O)c1sccc1C,0,0,0,0,0,0
CCC(C)[C@@H](NC(=O)OC(C)(C)C)c1nnc(S(=O)(=O)Cc2cccc(C)c2)o1 (some centres undefined),-,0,0,0,0,24
FC(F)(F)c1nc2ccccc2nc1N/N=C/c1c(Cl)cccc1Cl,0,0,8.3,0,0,0
SMILES,beta cell repl,TLR4-MyD88 BLA,MC4R barr agon,TLR9-MyD88 inh,MC4R antag cAMP,NOD2 RIPK2 PPI
C=CC[C@@H](CC(=O)N(CCO)Cc1ccccc1)C(=O)N[C@H](COC(=O)[C@@H](CC=C)CC(=O)OC(C)(C)C)Cc1ccccc1,0,-,9.3,0,0,0
COc1ccc(CNC(=O)/C=C/c2cc3c(cc2Br)OCO3)cc1,0,0,8.5,0,0,0
Cc1ccc(C(=O)/C=C/Nc2ccc3c(c2)OCO3)cc1,0,0,12.2,0,0,0
CCCCCCN(C(=O)CCl)c1ccccc1,0,-,18.3,0,0,0
CCCCCCCCCCOC(=O)Cn1c(COc2ccc(Cl)cc2)[n+](C)c2ccccc21,0,-,17,0,0,0
O=c1[nH]nc(Cc2ccc(-c3ccccc3Cl)o2)c2ccccc12,0,0,8.9,0,0,0
Cc1cc(NC(=O)CSc2nc(C(C)C)nc3sc(C)c(C)c23)no1,0,0,8.4,0,0,0
O=C(COC(=O)c1cccc2ccccc12)Nc1ncc(C(F)(F)F)cc1Cl,0,0,8.7,0,0,0
C/C(N)=C(/C#N)C(=O)COC(=O)c1cc(-c2ccc(Br)cc2)nc2ccccc12,-,0,8.4!,0,0,0
O[C@@H]1CN(CC2CCCCC2)[C@@H](c2ccccc2)C[C@H]1n1cc(-c2ccc(F)cc2)nn1,-,-,0,0,0,0
FC(F)(F)c1cccc(Sc2cc(C(F)(F)F)nc(-c3ccccn3)n2)c1,0,0,9.1,0,0,0
CC1=CC(C)C(=O)N(CCN2CCOCC2)C(C)=C1 (centres undefined),-,-,0,0,0,0
Cc1cc(O)ccc1-c1cc(C(=O)NCc2ccc(F)cc2)[nH]n1,-,-,0,-,0,0
COc1cc(NC(=O)Cn2ncc3c2-c2ccccc2OC3)cc(OC)c1OC,0,0,0,0,0,30.3
C#CCOCCOCCOCCNc1nc(N2CCN(C(=O)CCCCCCCCCCNC(=O)[C@H]([C@@H](C)CC)n3cc(CCCCCN)nn3)CC2)nc(N2CCN(C(=O)CCCCCCCCCCNC(=O)[C@@H]([C@H](C)CC)n3cc(CCCCCN)nn3)CC2)n1,0,-,-,-,-,-
N#CC1(NC(=O)CN2CCc3ccccc3C2)CCCC1,0,0,0,0,0,0
CCCNc1c(NS(=O)(=O)c2ccc(C)c(C)c2)c(=O)oc2ccccc12,0,-,0,0,0,0
O=C(COC(=O)c1ccc(F)cc1Cl)NC1CCCCCCC1,0,-,8.6,0,0,0
Cc1cccc(C)c1-n1nnnc1SCSc1nnnn1-c1c(C)cccc1C,0,0,8.7,0,0,0
C#CCOCCOCCOCCNc1nc(N2CCN(C(=O)CCCCCCCCCCNC(=O)Cn3cc(CCCCCN)nn3)CC2)nc(N2CCN(C(=O)CCCCCCCCCCNC(=O)[C@H]([C@@H](C)CC)n3cc(CCCCN=C(N)N)nn3)CC2)n1,0,-,0,40,0,35
CCc1ccc(NC(=O)CCn2c(=O)c3cccn3c3ccccc32)cc1,0,-,0,0,0,0
C#CCOCCOCCOCCNc1nc(N2CCN(C(=O)CCCCCCCCCCNC(=O)[C@H]([C@@H](C)CC)n3cc(CCCCCN)nn3)CC2)nc(N2CCN(C(=O)CCCCCCCCCCNC(=O)[C@H]([C@@H](C)CC)n3cc(CCCCN=C(N)N)nn3)CC2)n1,0,-,0,75,57,69
O=C(NCC1CCCO1)c1ccc2c(=O)n(CC3CCCO3)c(SCC(=O)N3CCCC3)nc2c1 (centres undefined),0,0,0,0,0,0
Brc1ccccc1Cn1c(-c2cscn2)nc2ccccc21,0,0,9.3,0,0,0
C=C(C)CN(CC)C(=O)CN1C(=O)NC(C)(c2ccc3ccccc3c2)C1=O (centres undefined),0,-,0,0,0,0
CCOC(=O)CC(NC(=O)Cn1nnc(-c2ccccc2Cl)n1)c1ccc(OC)cc1 (centres undefined),0,0,0,0,0,0
OC(c1ccccc1)c1nc(-c2cccc(C(F)(F)F)c2)cs1 (centres undefined),-,-,9.5,-,0,0
COc1cccc(N=c2oc3ccc(OC)cc3cc2-c2nc3ccccc3[nH]2)c1,0,0,8.5,0,0,0
CCc1ccc2nc(N(CCCN(C)C)C(=O)c3ccc(S(=O)(=O)N(C)C4CCCCC4)cc3)sc2c1,0,-,12.5,0,0,0
COc1ccc(NC(=O)CSc2nc3sc(C)c(C)c3c(=O)n2Cc2ccco2)cc1,0,0,0,0,0,0

# Screening results: PubChem BioAssay, several laboratories
